An excerpt weighted towards active compounds, which were near 1.9% of everything screened.
STEP inh – STEP phosphatase inhibitors, primary screen, biochemical, fluorescence intensity, uHTS | Tyrosine-protein phosphatase non-receptor type 5 (Homo sapiens), P54829 | recombinant STEP, OMFP fluorogenic substrate | inhibition, % at 20 µM | 360,000 tested, 0.25% active;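 active = inhibition at 20 µM, scaled per plate between control wells, above about 37%, limit read from the data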
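Assay system: isolated STEP enzyme. Buffer or medium: pH 6.0 Bis-Tris with DTT and Tween 20. Also added: fluorogenic phosphatase substrate OMFP at 25 µM final. Dosing: 20 µM, 1% DMSO. Timing: 20 min reaction, room temperature, in the dark. Measured by: fluorescence intensity, excitation 480 nm, emission 540 nm. Evaluation: normalized % inhibition.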
Scp-1 inhibitor – Scp-1 phosphatase inhibitors, primary screen, biochemical, colorimetric, uHTS | AID 493091, 2011 | Recombinant Scp1, phosphopeptide, malachite green phosphate absorbance | 340,000 tested, 0.88% active | inhibition, % at 20 µM | Carboxy-terminal domain RNA polymerase II polypeptide A small phosphatase 1 (Homo …;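 active = inhibition above about 50% at 20 µM, limit read from the data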
Target sequence (Q9GZU7 76-261 limits assumed): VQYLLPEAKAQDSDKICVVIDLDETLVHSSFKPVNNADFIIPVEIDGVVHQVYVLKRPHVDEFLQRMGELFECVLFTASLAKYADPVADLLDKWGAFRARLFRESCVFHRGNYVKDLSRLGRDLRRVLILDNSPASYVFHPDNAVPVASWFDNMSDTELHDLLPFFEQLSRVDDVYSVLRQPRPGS
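System: SCP-1 catalytic domain; Reagent: Phospho 17-mer peptide substrate; Doses: one concentration, 20 µM, with 1.0% DMSO; Incubation: 45 min room-temperature reaction, 5 min colour, 30 min stabiliser; Signal: Phosphate-binding colour reagent, absorbance read at 630 nm.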
DNMT1 inh – human DNMT1 methyltransferase inhibitors, primary screen, biochemical, molecular beacon, fluorescence, HinP1I cleavage, uHTS. DNA (cytosine-5)-methyltransferase 1 (Homo sapiens), P26358. inhibition (reported as % activation of signal), % at 10 µM. 360,000 tested, 0.83% active; in the data active = inhibition above about 50%
SUMO1 PPI mod – modulators of SUMO1 protein-protein interactions, primary screen, biochemical, uHTS; SUMO1 binding to a labelled peptide, TR-FRET, 1 h; inhibition, % at 20 µM; 360,000 tested, 0.33% active; AID 602429, 2012; in the data active = inhibition above about 37%
Target sequence (P63165 whole entry, looked up): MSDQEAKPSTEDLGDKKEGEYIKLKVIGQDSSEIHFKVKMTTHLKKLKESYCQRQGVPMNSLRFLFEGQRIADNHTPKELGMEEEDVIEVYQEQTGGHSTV
LMPTP inh – LMPTP phosphatase inhibitors, primary screen, biochemical, fluorescence intensity, uHTS | recombinant LMPTP-A, OMFP fluorogenic substrate | 360,000 tested, 0.22% active | AID 651560, 2012 | Low molecular weight phosphotyrosine protein phosphatase (Homo sapiens), P24666 | inhibition, % at 20 µM;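 active = compounds that cut the enzyme signal by at least half of the control window in the single-dose screen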
Target sequence (P24666 whole entry, looked up): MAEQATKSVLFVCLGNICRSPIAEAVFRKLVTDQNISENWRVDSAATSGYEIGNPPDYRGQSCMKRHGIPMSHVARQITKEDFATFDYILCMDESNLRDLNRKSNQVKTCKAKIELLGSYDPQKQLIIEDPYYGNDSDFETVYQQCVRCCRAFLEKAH
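Assay system: LMPTP-A enzyme. Input: 0.625 nM LMPTP-A final. Probe or stimulus: 400 µM OMFP. Compound dosing: single 20 µM dose. Schedule: 50 min dark incubation at room temperature. Detection: fluorescence intensity of OMFP turnover product. Read-out: percent inhibition versus substrate-only and uninhibited controls. Benchmarks: no-enzyme low control, uninhibited high control.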
SUMO HTRF inh – inhibitors of in vitro SUMOylation cascade, primary screen, biochemical, HTRF, uHTS. SUMO-conjugating enzyme UBC9 (Homo sapiens), P63279. HTRF SUMOylation assay, SAE1/SAE2 + UBC9. inhibition, % at 35 µM. 290,000 tested, 0.36% active. AID 2006, 2009; in the data active = inhibition above about 50%, passing the limit was not always enough
Target sequence (P63279 whole entry, looked up): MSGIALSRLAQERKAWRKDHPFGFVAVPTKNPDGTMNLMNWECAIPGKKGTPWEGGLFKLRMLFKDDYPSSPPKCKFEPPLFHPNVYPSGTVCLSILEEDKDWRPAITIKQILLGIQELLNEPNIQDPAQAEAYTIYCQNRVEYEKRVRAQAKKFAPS
Scp1 confirm – Scp-1 phosphatase inhibitors, retest, confirmation, biochemical, colorimetric, single concentration; inhibition, % at 20 µM; shares compounds with Scp-1 inhibitor; recombinant SCP-1 catalytic domain, phosphate release, malachite green absorbance; 2,500 tested, 61% active
MG interference – colorimetric readout interference by compounds, confirmation, artefact control for Scp-1 inhibitor project, biochemical, single concentration; shares compounds with Scp-1 inhibitor; Colorimetric interference counterscreen, malachite green absorbance 630 nm; apparent inhibition (interference), % at 20 µM; 2,500 tested, under 10 active;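 also: compounds added after enzyme reaction finished so only phosphate colour detection is probed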
Scp-1 Tm shift – Scp-1 binding by thermal shift, confirmation, orthogonal assay for Scp-1 inhibitor project, biophysical, differential scanning fluorimetry. thermal shift relative to vanadate control, % at 40 µM. shares compounds with Scp-1 inhibitor. Recombinant SCP1, Sypro Orange thermal shift Tm. 1,500 tested, 25% active;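 active = substances whose mean melting-temperature shift, as a percentage of the reference inhibitor's shift, reaches about 5.3%, limit read from the data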
DNMT1 confirm – DNMT1 methyltransferase inhibitor retest, confirmation, biochemical, molecular beacon, fluorescence, single concentration; DNMT1 molecular beacon HinP1I cleavage; inhibition, % at 10 µM; AID 602385, 2012; 2,300 tested, 8% active; shares compounds with DNMT1 inh;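 active = average inhibition of at least 30% in the single-concentration confirmation test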
DNMT1 interf – beacon fluorescence artifact counter-screen. shares compounds with DNMT1 inh. DNMT1 molecular beacon spectral interference counterscreen, fluorescence 485/520. activation (fluorescence interference), % at 10 µM. 2,300 tested, 1% active. AID 602387;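 active = activation of at least 30% at 10 µM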;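 also: DNMT1 catalytic domain with a HinP1I cleavage step and a FAM/dabcyl DNA beacon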
A number is an active result; i = inactive; nt = not tested or not shown.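 The calls were made as follows, unless noted: active = inhibition of at least 30% at 20 µM; inactive = the rest.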

SMILES | STEP inh | Scp-1 inhibitor | DNMT1 inh | SUMO1 PPI mod | LMPTP inh | SUMO HTRF inh | Scp1 confirm | MG interference | Scp-1 Tm shift | DNMT1 confirm | DNMT1 interf
COC(=O)c1ccc(N2NC(=O)/C(=C/c3ccc(-c4ccc(Cl)c(C(=O)O)c4)o3)C2=O)cc1 | i | 76 | 79 | i | i | i | 75 | i | 14 | i | i
CCn1nnnc1NCc1ccc(SC)cc1 | i | i | i | i | i | i | nt | nt | nt | nt | nt
COc1cc(N2C(=O)CSC23C(=O)Nc2ccccc23)cc(OC)c1OC (stereo not drawn) | i | i | i | i | i | i | nt | nt | nt | nt | nt
Cc1onc(-c2ccccc2)c1NC(=O)N(CCC(=O)O)Cc1ccccc1 | i | i | i | i | i | i | nt | nt | nt | nt | nt
COc1ccc(/C=C/C(=O)c2ccc3ccccc3c2O)cc1CN1CCOCC1 | i | i | i | i | i | i | nt | nt | nt | nt | nt
C#Cc1ccc([C@@H]2C=C(C(=O)O)O[C@H](OCC)[C@H]2CCCO)cc1 | i | 52.6 | 52.4 | i | i | nt | 47.2 | i | i | i | i
COc1ccc(-c2noc3c2-c2nc(-c4ccccc4Cl)sc2CC3)cc1 | i | i | i | i | i | nt | nt | nt | nt | nt | nt
Cc1ccc(S(=O)(=O)N2CCC(C(=O)NC3CC(C)(C)NC(C)(C)C3)CC2)cc1 | i | i | i | i | i | i | nt | nt | nt | nt | nt
N#C/C(=C\c1cccc(OCC(=O)O)c1)c1nc2ccccc2[nH]1 | i | i | i | i | i | i | nt | nt | nt | nt | nt
Cc1cc(=O)[nH]c(SCC(=O)Nc2ccc(C(=O)O)cc2)n1 | i | i | i | i | i | i | nt | nt | nt | nt | nt
O=P(c1ccccc1)(c1ccccc1)c1cc(S(=O)(=O)O)ccc1O | 98 | 88 | 83 | i | i | i | 60 | i | i | i | i
COc1ccc(CN(C)C[C@H]2OCc3cnnn3CCCC(=O)N([C@H](C)CO)C[C@@H]2C)cc1 | i | nt | i | i | i | nt | nt | nt | nt | nt | nt
Cc1ccc(CCNC(=O)CCNS(=O)(=O)c2ccc3c(c2)oc(=O)n3C)cc1 | i | i | i | i | i | i | i | i | nt | nt | nt
CCOC(=O)[C@]12CCC=C1N(Cc1ccc3c(c1)OCO3)C(=O)[C@H](CC(=O)N1CCC(c3ccccc3)CC1)C2 | nt | nt | nt | i | i | nt | nt | nt | nt | nt | nt
O=C(Nc1ccc(-c2n[nH]c(=S)o2)cc1)c1ccccc1 | i | i | i | i | i | i | nt | nt | nt | nt | nt
CN(C)c1ccc(/C=C/c2cccc[n+]2[O-])cc1 | i | i | i | i | i | i | nt | nt | nt | nt | nt
CC1(C)CC(CCC(=O)NC(=S)Nc2ccccc2Cl)C(=O)O1 (stereo not drawn) | i | i | i | i | i | i | i | i | nt | nt | nt
NC(=O)c1ccc(NC(=O)COC(=O)/C=C/c2ccc(Br)o2)cc1 | i | 74.1 | 90.1 | 62.2 | i | nt | 68.5 | i | i | i | i
Cc1ccc(S(=O)(=O)N2[C@@H](c3ccc(Br)cc3)C(C(=O)O)=CC[C@H]2c2cccc(Cl)c2)cc1 | i | i | i | i | i | nt | nt | nt | nt | nt | nt
O=C1CCCCCC[C@@H](O)[C@H](O)C[C@H](c2ccccc2)O1 | nt | nt | nt | i | i | nt | nt | nt | nt | nt | nt
Cc1ccc(-n2ncc3c(NNC(=O)Cc4ccccc4)ncnc32)cc1 | i | i | i | i | i | i | nt | nt | nt | nt | nt
O=C(O)C1CC(=O)N(c2ccc3c(c2)OCCO3)C1 (stereo not drawn) | i | 75 | 63 | i | i | i | 55 | i | i | i | i
O=C(CCCSc1ccccc1)Nc1nc(-c2ccccn2)cs1 | i | i | i | i | i | i | nt | nt | nt | nt | nt
C=CCN1C(=O)/C(=C2/Sc3ccccc3N2CCCS(=O)(=O)O)SC1=S | i | 86.5 | 67.5 | i | i | i | 63.9 | i | 13.2 | i | i
CCN(CC)S(=O)(=O)c1ccc(NC(=O)COC(=O)CNC(=O)C2CCCCC2)cc1 | i | i | i | i | i | nt | nt | nt | nt | nt | nt
SMILES | STEP inh | Scp-1 inhibitor | DNMT1 inh | SUMO1 PPI mod | LMPTP inh | SUMO HTRF inh | Scp1 confirm | MG interference | Scp-1 Tm shift | DNMT1 confirm | DNMT1 interf
CCN(CC(=O)Nc1c(F)cccc1F)C(=O)CCCSc1nc2ccccc2[nH]1 | i | nt | i | i | i | nt | nt | nt | nt | nt | nt
Cc1ccc(C(=O)NCc2occc2C(=O)O)o1 | i | 53 | 53 | i | i | i | 53 | i | i | i | i
CCC1(CC)NC(=O)N(CC(=O)Nc2sc3c(c2C(N)=O)CCC3)C1=O | i | 68 | 77 | i | i | i | 61 | i | 12 | i | i
COCCN(C(=O)CSc1ccc2c(c1)OCCO2)c1c(N)n(CC(C)C)c(=O)[nH]c1=O | i | i | i | i | i | nt | nt | nt | nt | nt | nt
CCN(CC(=O)Nc1c(F)cccc1F)C(=O)CCc1nc2sc3c(c2c(=O)[nH]1)CCCC3 | i | 65 | 54 | i | i | nt | 59 | i | 9.0 | i | i
COCCN1C(=O)C(=O)/C(=C(/O)c2cccc(OC)c2)C1c1ccco1 (stereo not drawn) | i | 57 | 75 | i | i | i | 56 | i | i | i | i
COc1ccc2c(=O)c3c(=O)n(Cc4ccco4)c(-c4ccco4)nc3oc2c1 | i | 91.6 | 86.3 | i | i | i | 74.2 | i | i | i | i
O=c1c(Cl)c(N/N=C/c2ccc(Br)cc2)cnn1-c1ccccc1 | i | 59 | 90 | i | 52 | i | 61 | i | i | i | i
O=C(Nc1ccccc1)c1ccc2nc(-c3ccco3)c(-c3ccco3)nc2c1 | i | 71 | 83 | i | i | nt | i | i | nt | i | i
O=C(CSc1nnc(CNC(=O)c2cccs2)o1)Nc1ccccc1C(F)(F)F | i | i | i | i | i | i | nt | nt | nt | nt | nt

Assay outcomes from PubChem BioAssay.
